According to ChEMBL document CHEMBL1150387, “Development and experimental validation of a docking strategy for the generation of kinase-targeted libraries” (J Med Chem, 2008):

Experiments:
[1] = target: Fibroblast growth factor receptor 1 (Homo sapiens) (UniProt P11362); experiment: Inhibition of FGFR1 at 10 uM by HTRF assay relative to control
Procedure, shortened: (§1)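 HTRF kinase assay, one panel of kinases. Inhibitor stock 50 µM in 100% DMSO; tested at 10 µM. ATP and substrate at final levels near Km. Final buffer: 50 mM Hepes/NaOH pH 7.4, 40 µM Na3VO4, 0.005% Tween-20, 1 mM DTT, MnCl2 or MgCl2 at kinase-dependent levels. Started by adding ATP/substrate. Reaction run at room temperature, time varied by kinase. Detection mix in 50 mM Hepes pH 7.4, 0.1% BSA, 150 mM KF, incubated ≥1 h at room temperature. Activity expressed as % of uninhibited control; n=2.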

[2] = target: Tyrosine-protein kinase Lyn (Homo sapiens) (UniProt P07948); experiment: Inhibition of Lyn at 10 uM by HTRF assay relative to control; procedure, shortened: as §1
Chain of Tyrosine-protein kinase Lyn (Homo sapiens) (P07948 2-512 limits assumed): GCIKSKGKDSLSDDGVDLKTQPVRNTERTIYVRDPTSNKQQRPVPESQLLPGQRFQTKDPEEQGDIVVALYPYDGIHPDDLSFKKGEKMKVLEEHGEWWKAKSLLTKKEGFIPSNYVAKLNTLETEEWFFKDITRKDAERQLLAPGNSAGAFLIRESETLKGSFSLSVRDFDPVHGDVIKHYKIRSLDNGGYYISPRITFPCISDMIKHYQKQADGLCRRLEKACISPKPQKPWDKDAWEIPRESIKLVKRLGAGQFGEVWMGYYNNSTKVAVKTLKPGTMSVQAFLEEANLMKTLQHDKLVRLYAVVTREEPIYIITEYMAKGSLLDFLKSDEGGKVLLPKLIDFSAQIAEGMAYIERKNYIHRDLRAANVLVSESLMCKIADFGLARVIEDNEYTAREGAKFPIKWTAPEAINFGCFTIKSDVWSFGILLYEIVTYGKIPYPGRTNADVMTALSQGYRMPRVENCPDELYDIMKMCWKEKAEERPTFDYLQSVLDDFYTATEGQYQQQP

[3] = target: Protein-tyrosine kinase 6 (Homo sapiens) (UniProt Q13882); experiment: Inhibition of Brk at 10 uM by HTRF assay relative to control; procedure, shortened: as §1
Chain of Protein-tyrosine kinase 6 (Homo sapiens) (Q13882 whole entry, looked up): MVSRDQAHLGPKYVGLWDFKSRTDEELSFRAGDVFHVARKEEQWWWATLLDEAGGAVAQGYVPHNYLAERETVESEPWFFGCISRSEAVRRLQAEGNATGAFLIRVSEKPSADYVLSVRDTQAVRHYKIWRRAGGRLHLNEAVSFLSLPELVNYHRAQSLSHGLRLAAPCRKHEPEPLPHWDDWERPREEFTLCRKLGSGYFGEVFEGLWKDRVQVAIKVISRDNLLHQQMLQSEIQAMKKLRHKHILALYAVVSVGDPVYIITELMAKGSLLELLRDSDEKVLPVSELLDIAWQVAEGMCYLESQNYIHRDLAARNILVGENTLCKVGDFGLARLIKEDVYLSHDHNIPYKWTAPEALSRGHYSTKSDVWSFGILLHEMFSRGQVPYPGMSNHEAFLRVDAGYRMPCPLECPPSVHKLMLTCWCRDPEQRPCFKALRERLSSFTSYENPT

[4] = target: Ribosomal protein S6 kinase beta-1 (Homo sapiens) (UniProt P23443); experiment: Inhibition of p70S6K at 10 uM by HTRF assay relative to control; procedure, shortened: as §1
Chain of Ribosomal protein S6 kinase beta-1 (Homo sapiens) (P23443 whole entry, looked up): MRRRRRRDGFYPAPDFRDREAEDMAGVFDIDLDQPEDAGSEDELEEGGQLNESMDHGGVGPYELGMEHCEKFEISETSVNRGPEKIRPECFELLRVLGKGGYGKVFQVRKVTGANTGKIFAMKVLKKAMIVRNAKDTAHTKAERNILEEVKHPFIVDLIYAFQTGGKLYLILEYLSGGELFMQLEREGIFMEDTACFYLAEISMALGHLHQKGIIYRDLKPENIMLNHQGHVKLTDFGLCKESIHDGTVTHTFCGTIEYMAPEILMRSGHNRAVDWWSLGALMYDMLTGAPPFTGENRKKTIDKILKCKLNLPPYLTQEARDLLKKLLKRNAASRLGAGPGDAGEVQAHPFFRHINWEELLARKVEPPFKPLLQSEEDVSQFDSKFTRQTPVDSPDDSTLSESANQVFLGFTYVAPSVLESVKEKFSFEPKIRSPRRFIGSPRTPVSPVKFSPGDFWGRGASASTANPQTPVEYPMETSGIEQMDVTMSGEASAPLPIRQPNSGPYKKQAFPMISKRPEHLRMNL

[5] = target: T1, Tyrosine-protein kinase JAK3 (Homo sapiens) (UniProt P52333); experiment: Inhibition of JAK3 at 10 uM by HTRF assay relative to control; procedure, shortened: as §1
T1 sequence (whole entry): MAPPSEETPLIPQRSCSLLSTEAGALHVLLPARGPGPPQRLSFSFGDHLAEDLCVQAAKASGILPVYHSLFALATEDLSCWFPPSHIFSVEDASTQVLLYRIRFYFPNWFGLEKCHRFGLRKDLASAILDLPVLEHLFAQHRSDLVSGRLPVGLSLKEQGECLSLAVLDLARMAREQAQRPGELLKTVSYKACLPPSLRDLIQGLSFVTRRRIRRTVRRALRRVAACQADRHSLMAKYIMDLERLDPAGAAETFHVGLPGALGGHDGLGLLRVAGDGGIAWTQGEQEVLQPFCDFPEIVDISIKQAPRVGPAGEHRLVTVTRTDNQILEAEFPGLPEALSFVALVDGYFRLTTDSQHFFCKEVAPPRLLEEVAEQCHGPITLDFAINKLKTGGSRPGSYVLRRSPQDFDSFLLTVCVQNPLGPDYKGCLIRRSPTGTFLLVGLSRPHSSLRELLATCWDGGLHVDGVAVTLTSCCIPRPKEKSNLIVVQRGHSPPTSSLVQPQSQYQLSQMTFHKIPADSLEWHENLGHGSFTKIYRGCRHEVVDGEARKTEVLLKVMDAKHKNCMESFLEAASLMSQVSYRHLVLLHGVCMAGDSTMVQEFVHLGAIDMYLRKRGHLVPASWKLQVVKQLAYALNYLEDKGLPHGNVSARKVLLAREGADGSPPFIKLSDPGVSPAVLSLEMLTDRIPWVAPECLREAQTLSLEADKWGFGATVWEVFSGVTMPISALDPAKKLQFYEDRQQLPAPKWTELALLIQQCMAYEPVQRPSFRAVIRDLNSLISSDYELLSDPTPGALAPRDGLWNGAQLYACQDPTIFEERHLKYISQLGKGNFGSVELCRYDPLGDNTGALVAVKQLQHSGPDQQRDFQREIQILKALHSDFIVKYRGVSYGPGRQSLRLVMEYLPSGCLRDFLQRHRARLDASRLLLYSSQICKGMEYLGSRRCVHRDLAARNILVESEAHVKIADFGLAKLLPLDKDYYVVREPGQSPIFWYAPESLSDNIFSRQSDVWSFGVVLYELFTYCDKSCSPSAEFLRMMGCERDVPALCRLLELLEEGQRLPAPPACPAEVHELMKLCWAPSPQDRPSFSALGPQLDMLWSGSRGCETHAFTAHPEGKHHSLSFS

[6] = target: T2, Serine/threonine-protein kinase Chk1 (Homo sapiens) (UniProt O14757); experiment: Inhibition of CHK1 at 10 uM by HTRF assay relative to control; procedure, shortened: as §1
T2 sequence (whole entry): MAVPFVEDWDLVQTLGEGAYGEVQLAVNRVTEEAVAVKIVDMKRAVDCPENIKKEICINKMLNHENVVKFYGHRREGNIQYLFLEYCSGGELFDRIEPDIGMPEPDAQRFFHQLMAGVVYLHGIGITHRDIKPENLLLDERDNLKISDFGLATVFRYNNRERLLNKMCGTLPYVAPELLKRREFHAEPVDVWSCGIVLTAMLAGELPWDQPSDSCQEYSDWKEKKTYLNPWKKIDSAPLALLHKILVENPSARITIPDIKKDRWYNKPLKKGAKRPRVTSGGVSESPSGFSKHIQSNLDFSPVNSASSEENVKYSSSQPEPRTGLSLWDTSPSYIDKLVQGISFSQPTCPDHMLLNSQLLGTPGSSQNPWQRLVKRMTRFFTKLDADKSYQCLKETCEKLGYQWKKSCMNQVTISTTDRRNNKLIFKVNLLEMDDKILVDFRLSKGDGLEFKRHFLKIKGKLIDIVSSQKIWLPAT

[7] = target: Cyclin-dependent kinase 1 (Homo sapiens) (UniProt P06493); experiment: Inhibition of CDK1 at 10 uM by HTRF assay relative to control; procedure, shortened: as §1
Chain of Cyclin-dependent kinase 1 (Homo sapiens) (P06493 whole entry, looked up): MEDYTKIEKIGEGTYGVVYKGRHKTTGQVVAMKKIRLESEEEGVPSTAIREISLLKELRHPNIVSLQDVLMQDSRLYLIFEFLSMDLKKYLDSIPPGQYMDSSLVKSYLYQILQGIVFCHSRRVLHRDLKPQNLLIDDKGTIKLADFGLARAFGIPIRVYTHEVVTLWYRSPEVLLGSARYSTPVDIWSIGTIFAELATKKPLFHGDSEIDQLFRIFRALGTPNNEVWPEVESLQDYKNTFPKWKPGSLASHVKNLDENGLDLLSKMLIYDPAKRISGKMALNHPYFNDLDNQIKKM

[8] = Inhibition of PKA at 10 uM by HTRF assay relative to control; procedure, shortened: as §1
[9] = target: Mitogen-activated protein kinase 1 (Homo sapiens) (UniProt P28482); experiment: Inhibition of ERK2 at 10 uM by HTRF assay relative to control; procedure, shortened: as §1
Chain of Mitogen-activated protein kinase 1 (Homo sapiens) (P28482 whole entry): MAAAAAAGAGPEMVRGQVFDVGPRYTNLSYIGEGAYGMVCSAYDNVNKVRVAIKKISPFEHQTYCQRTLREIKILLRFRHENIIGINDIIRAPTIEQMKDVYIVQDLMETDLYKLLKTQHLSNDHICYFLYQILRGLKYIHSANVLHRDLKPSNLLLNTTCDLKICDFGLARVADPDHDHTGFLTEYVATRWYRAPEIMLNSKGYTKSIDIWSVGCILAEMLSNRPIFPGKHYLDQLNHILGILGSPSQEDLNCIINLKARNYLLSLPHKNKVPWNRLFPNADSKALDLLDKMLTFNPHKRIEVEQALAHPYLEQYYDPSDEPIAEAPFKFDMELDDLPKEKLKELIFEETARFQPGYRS

[10] = target: High affinity nerve growth factor receptor (Homo sapiens) (UniProt P04629); experiment: Inhibition of TrkA at 10 uM by HTRF assay relative to control; procedure, shortened: as §1
Chain of High affinity nerve growth factor receptor (Homo sapiens) (P04629 33-796 limits assumed): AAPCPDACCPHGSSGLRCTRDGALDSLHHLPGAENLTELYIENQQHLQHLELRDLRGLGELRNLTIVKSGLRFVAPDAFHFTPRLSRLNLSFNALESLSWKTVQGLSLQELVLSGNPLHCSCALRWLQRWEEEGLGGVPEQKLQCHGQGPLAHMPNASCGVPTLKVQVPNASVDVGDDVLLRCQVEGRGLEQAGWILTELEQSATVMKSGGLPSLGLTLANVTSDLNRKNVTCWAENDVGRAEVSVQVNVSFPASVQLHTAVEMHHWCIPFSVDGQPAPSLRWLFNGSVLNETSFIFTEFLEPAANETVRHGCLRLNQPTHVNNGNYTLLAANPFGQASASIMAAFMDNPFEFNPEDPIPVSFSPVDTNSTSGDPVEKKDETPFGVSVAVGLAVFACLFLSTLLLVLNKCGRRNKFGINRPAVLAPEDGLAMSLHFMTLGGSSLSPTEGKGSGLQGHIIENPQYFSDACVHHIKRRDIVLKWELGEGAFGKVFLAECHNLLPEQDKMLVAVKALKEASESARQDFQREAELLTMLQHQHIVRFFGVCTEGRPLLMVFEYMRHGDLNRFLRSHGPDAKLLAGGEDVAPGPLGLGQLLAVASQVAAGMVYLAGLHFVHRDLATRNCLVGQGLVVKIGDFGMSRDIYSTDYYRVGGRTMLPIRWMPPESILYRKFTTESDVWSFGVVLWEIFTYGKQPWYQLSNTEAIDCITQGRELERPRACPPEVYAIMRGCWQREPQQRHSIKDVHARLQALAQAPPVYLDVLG

[11] = target: MAP kinase-activated protein kinase 2 (Homo sapiens) (UniProt P49137); experiment: Inhibition of MAPKAPK2 at 10 uM by HTRF assay relative to control; procedure, shortened: as §1
Chain of MAP kinase-activated protein kinase 2 (Homo sapiens) (P49137 whole entry, looked up): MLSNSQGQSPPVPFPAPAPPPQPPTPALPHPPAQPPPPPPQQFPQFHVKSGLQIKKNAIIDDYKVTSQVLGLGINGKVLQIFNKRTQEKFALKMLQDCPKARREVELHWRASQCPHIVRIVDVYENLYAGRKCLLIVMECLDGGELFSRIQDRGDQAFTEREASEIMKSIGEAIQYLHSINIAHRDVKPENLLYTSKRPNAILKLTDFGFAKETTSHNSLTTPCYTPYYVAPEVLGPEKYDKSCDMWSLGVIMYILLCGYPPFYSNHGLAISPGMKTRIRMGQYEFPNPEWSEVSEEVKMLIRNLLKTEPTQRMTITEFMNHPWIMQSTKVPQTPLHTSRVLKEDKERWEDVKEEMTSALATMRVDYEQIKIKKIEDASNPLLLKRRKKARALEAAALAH

[12] = target: Cyclin-dependent kinase 2 (Homo sapiens) (UniProt P24941); experiment: Inhibition of CDK2 at 10 uM by HTRF assay relative to control; procedure, shortened: as §1

Chain of Fibroblast growth factor receptor 1 (Homo sapiens) (P11362 22-822 limits assumed): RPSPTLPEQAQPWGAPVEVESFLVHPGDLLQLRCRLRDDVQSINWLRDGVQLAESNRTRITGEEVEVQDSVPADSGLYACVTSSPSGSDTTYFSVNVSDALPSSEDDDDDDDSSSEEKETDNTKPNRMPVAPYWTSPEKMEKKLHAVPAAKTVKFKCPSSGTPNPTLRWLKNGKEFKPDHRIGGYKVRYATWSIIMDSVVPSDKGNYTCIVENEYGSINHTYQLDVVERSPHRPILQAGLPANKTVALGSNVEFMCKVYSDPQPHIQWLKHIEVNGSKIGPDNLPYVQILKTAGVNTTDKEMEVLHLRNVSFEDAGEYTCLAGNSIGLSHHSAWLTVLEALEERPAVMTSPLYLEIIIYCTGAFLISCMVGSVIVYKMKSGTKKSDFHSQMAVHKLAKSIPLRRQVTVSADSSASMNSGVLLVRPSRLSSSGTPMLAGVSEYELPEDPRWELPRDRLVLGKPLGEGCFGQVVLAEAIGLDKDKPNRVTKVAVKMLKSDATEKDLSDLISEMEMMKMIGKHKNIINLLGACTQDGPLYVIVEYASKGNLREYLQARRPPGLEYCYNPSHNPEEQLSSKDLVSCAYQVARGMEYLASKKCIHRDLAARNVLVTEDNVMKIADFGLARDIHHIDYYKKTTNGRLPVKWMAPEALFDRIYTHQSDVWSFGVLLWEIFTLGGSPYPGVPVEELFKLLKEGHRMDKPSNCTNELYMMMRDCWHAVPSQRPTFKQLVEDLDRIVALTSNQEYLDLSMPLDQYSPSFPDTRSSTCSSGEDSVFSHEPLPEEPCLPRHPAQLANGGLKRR

In the case of `O=C(c1nc(SCc2ccc(Cl)cc2)n2ccccc12)N1CCN(c2cc(Nc3cccc(Br)c3)ncn2)CC1`, the inhibition [1] is reported as 14%, the inhibition [2] is reported as 4% and the inhibition [3] is reported as 24%. For the same compound, the inhibition [4] was 6%, the inhibition [5] was 0% and the inhibition [6] was 5%. For the same compound, the inhibition [7] was 8%, the inhibition [8] was 1% and the inhibition [9] was 1%. The inhibition [10] was 5%, the inhibition [11] was 2% and the inhibition [12] was 5%.
`Cc1cccc(Nc2nccc(Nc3cccc(C(=O)NCc4ccc(N(C)C)cc4)c3)n2)c1` gave an inhibition [1] of 20%, an inhibition [2] of 9% and an inhibition [3] of 33%. The inhibition [4] was 9%, the inhibition [5] was 6% and the inhibition [6] was 6%. The inhibition [7] was 0%, the inhibition [8] was 0% and the inhibition [9] was 0%. It also gave an inhibition [10] of 7%, an inhibition [11] of 4% and an inhibition [12] of 1%.
For `O=C(CN1CCN(c2ncnc3c2CN(Cc2ccccc2)CC3)CC1)Nc1cc(F)ccc1F`, the inhibition [1] was 0%, the inhibition [2] was 2% and the inhibition [3] was 9%. For the same compound, the inhibition [4] was 8%, the inhibition [5] was 2% and the inhibition [6] was 0%. The inhibition [7] was 0%, the inhibition [8] was 0% and the inhibition [9] was 0%. It also gave an inhibition [10] of 10%, an inhibition [11] of 0% and an inhibition [12] of 9%.
For `Cc1cccc(Oc2ccnc(N3CCC[C@H]3C(=O)NCc3cccnc3)n2)c1`, the inhibition [1] was 0%, the inhibition [2] was 6% and the inhibition [3] was 0%. For the same compound, the inhibition [4] was 16%, the inhibition [5] was 0% and the inhibition [6] was 0%. For the same compound, the inhibition [7] was 0%, the inhibition [8] was 0% and the inhibition [9] was 0%. The inhibition [10] was 4%, the inhibition [11] was 0% and the inhibition [12] was 8%.
